Drawing on ChEMBL document CHEMBL1142362, “Synthesis and biological activity of simplified denoviose-coumarins related to novobiocin as potent inhibitors of heat-shock protein 90 (hsp90)” (Bioorg Med Chem Lett, 2008), this text covers Activity and IC50 for 19 compounds.

In assay [1] the test system is MCF7. As to the kind of experiment: Inhibition of HSP90 in human MCF7 cells assessed as decrease in ERalpha level at 100 uM after 16 hrs by Western blot analysis. The class given is cell-based. Put shortly:
(§1)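 Treated MCF-7 cell lysates were immunoblotted using the primary antibodies ERα (HC20) and Raf-1 (C12), with detection by a peroxidase-labelled secondary antibody. The control lysate came from DMSO-exposed cells. A nonspecific band served as the loading control.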
Background: A western blot detects proteins with antibodies after separation by electrophoresis.

The subject of assay [2] is MCF7. Put plainly: Inhibition of HSP90 in human MCF7 cells assessed as decrease in Raf-1 level at 100 uM after 16 hrs by Western blot analysis. The class given is cell-based. Put shortly:
as §1

In assay [3] the test system is MELN. As to the kind of experiment: Effect on estradiol-induced transcription in human MELN cells assessed as inhibition of luciferase activity at 200 uM after 18 hrs relative to control. The class given is functional, cell-based. Put shortly: (§2)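 MELN breast cancer cells were treated for 18 h with the compounds, with or without 0.1 nM estradiol. Luciferase activity was measured and expressed as fold induction relative to untreated control cells.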

The test system of assay [4] is MCF7. As to the kind of experiment: Reversal of inhibition of HSP90 in human MCF7 cells assessed as decrease in ERalpha level at 100 uM after 16 hrs in presence of MG132 by Western blot analysis. The class given is cell-based.
In assay [5] the test system is MCF7. Put plainly: Antiproliferative activity against human MCF7 cells after 72 hrs by MTT assay. Conditions: MCF7, 72 h. In kind it is functional, cell-based. In a few lines:
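MCF-7 cells were seeded at 5000 cells/well and, after 24 h, exposed to serial dilutions for 72 h. Survival was read by MTT. IC50 is the concentration giving 50% growth inhibition versus vehicle-treated cells. Values are the means of three experiments run in sextuplicate, with standard deviation.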
(In general: Tetrazolium assays rely on reduction of a dye to a coloured formazan, in cell work by metabolically active cells.)

Assay [6] deals with MELN. As to the kind of experiment: Effect on estradiol-induced transcription in human MELN cells assessed as increase in luciferase activity at 200 uM after 18 hrs relative to control. In kind it is functional, cell-based. Put shortly:
as §2

The test system of assay [7] is MCF7. As to the kind of experiment: Inhibition of HSP90 in human MCF7 cells assessed as decrease in progesterone receptor B level. The class given is cell-based. In a few lines:
(§3)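 MCF-7 cells were exposed to increasing concentrations, and lysates were immunoblotted for PRA and PRB with a PR (Ab-8) primary antibody and a peroxidase-labelled secondary antibody. The control was a DMSO-exposed lysate. A nonspecific band served as the constant loading reference.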

In assay [8] the test system is MCF7. As to the kind of experiment: Inhibition of HSP90 in human MCF7 cells assessed as decrease in progesterone receptor A level. The class given is cell-based. In a few lines: as §3

Active and inactive are the calls of the source. The rule behind the calls is not given here.

Turning to `Cc1ccc(S(=O)(=O)Oc2c(NC(=O)C3=Cc4ccccc4OC3)c(=O)oc3ccccc23)cc1`, the outcome in the assay on MCF7 [1], in the assay with MCF7 [2], in the assay on MELN [3] and in the assay with MCF7 [4] was Active. The same compound returned an IC50 with MCF7 [5] of 70 µM.
In the case of `COc1cccc(OC)c1C(=O)Nc1c(O)c2ccccc2oc1=O`, the outcome with MCF7 [1], in the assay on MCF7 [2] and in the assay on MCF7 [4] was Active.
Consider `CCCCCCCCCCCCC(=O)Nc1c(-c2cc(OC)c(OC)c(OC)c2)c2ccccc2oc1=O`, for which the outcome with MCF7 [1] and in the assay with MCF7 [2] was inactive.
In the case of `COc1ccc(-c2c(NC(=O)c3cc(OC)c(OC)c(OC)c3)c(=O)oc3ccccc23)cc1`, the result in the assay with MCF7 [1] and with MCF7 [2] was inactive.
As for `COc1ccccc1CC(=O)Nc1c(OS(=O)(=O)c2ccc(C)cc2)c2ccccc2oc1=O`, the result with MELN [3] was Active.
For `CC1(C)CCc2cc(C(=O)Nc3c(O)c4ccccc4oc3=O)ccc2O1`, the result with MCF7 [1], with MCF7 [2] and with MCF7 [4] was Active.
As for `CCCC(=O)Nc1c(OS(=O)(=O)c2ccc(C)cc2)c2ccccc2oc1=O`, the result in the assay on MCF7 [1], in the assay on MCF7 [2], with MELN [3] and with MCF7 [4] was Active. For the same compound, in the assay with MCF7 [5], half-maximal inhibition (IC50) was put at 75 µM.
Consider `COc1ccc2cc(C(=O)Nc3c(O)c4ccccc4oc3=O)c(=O)oc2c1`, for which the result in the assay on MCF7 [1], with MCF7 [2] and with MCF7 [4] was Active.
Take `CC1(C)C=Cc2cc(C(=O)Nc3c(O)c4ccccc4oc3=O)ccc2O1`: the outcome in the assay with MCF7 [1] and with MCF7 [2] was inactive. Also, in the assay with MELN [6], the outcome was Active.
For the compound `COc1ccc(-c2c(NC(=O)c3ccc(OC)cc3OC)c(=O)oc3ccccc23)cc1`, the outcome in the assay on MCF7 [1] and in the assay with MCF7 [2] was inactive.
In the case of `COc1cc(C(=O)Nc2c(OS(=O)(=O)c3ccc(C)cc3)c3ccccc3oc2=O)cc(OC)c1OC`, the outcome in the assay with MCF7 [1], in the assay with MELN [3] and in the assay on MCF7 [4] was Active. In the assay with MCF7 [2], the outcome was inactive. This compound also displayed an IC50 in the assay with MCF7 [5] of 40 µM.
Consider `CCCCCCCCCCCCC(=O)Nc1c(-c2ccc(Cl)cc2)c2ccccc2oc1=O`, for which the outcome in the assay with MCF7 [1] and in the assay with MCF7 [2] was inactive.
With `CCCC(=O)Nc1c(O)c2ccccc2oc1=O`, the result with MCF7 [1] and in the assay on MCF7 [2] was inactive. The result in the assay with MELN [3] was Active.
Take `CCCCCCCCCCCCC(=O)Nc1c(-c2ccc(OC)cc2)c2ccccc2oc1=O`: the outcome in the assay on MCF7 [1], in the assay with MCF7 [2] and with MCF7 [4] was Active.
As for `CCCCCCCCCCCCC(=O)Nc1c(OS(=O)(=O)c2ccc(C)cc2)c2ccccc2oc1=O`, the outcome with MCF7 [1], with MCF7 [2], in the assay with MELN [3] and with MCF7 [4] was Active. Besides, half-maximal inhibition in the assay on MCF7 [5] (IC50) was put at 50 µM.
`COc1ccccc1CC(=O)Nc1c(O)c2ccccc2oc1=O`: the result in the assay on MCF7 [1], with MCF7 [2] and in the assay with MCF7 [4] was Active.
Turning to `Cc1ccc(S(=O)(=O)Oc2c(NC(=O)c3ccc4c(c3)C=CC(C)(C)O4)c(=O)oc3ccccc23)cc1`, the outcome with MCF7 [1], with MCF7 [2], in the assay with MELN [3], in the assay with MCF7 [7], in the assay on MCF7 [8] and in the assay on MCF7 [4] was Active. The IC50 in the assay on MCF7 [5] was determined as 35 µM.
As to `CC(=O)Nc1c(O)c2ccccc2oc1=O`, the result with MCF7 [1], in the assay with MCF7 [2] and with MCF7 [4] was Active.
As for `CCCC(=O)Nc1c(-c2cc(OC)c(OC)c(OC)c2)c2ccccc2oc1=O`, the outcome in the assay on MCF7 [1] and in the assay with MCF7 [2] was inactive.

The IC50 is the concentration needed to halve the response being measured. Low values mean greater potency, high ones weaker potency.
